For series [1], the system named is HT-29. The series is described as follows: Drug level in human HT-29 cells treated with 10 uM [6]-shogaol by HPLC-ECD analysis. Type of series: ADME, cell-based. The procedure, abridged:
(§1)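 Cells (1.0 × 10⁶) attached 24 h in six-well plates, then exposed to 10 μM final in McCoy's 5A with 10% FBS. Extracted with equal volume acetonitrile, diluted 5-fold, analysed by HPLC with electrochemical detection.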

Series [2] in a line: Cytotoxicity against human HCT116 cells assessed as growth inhibition after 24 hrs by MTT assay. As to conditions: HCT-116, 24 h. Type of series: functional, cell-based. The procedure, abridged: (§2)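 Cells seeded at 3000/well, attached 24 h at 37°C, then exposed to test agents (0–80 μM, 0.1% DMSO final) for 24 h in McCoy's 5A with 10% FBS. Medium replaced with 2.41 mM MTT for 3 h at 37°C; formazan dissolved in DMSO, absorbance 550 nm. Viability as percentage of DMSO control; mean ± S.D., n = 6.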
(Formazan colour is commonly taken as a measure of viable cells.)

Series [3] in a line: Drug level in mouse CL-13 cells treated with 10 uM [6]-shogaol by HPLC-ECD analysis. It counts as ADME, cell-based. The procedure, abridged: as §1
Series [4] deals with NCI-H1299. The series is described as follows: Induction of apoptosis in human H1299 cells assessed as apoptotic cells at 40 uM after 24 hrs by TUNEL assay. It counts as functional. The method, boiled down:
(§3)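 HCT-116 or H-1299 cells seeded at 1.0 × 10⁵/well, after 24 h exposed for 24 h to compound (10–80 μM) or DMSO control. Cells were proteinase K-pretreated, formaldehyde-fixed, and slide-mounted for peroxidase TUNEL staining. Ten fields per slide counted at 400×; brown-nucleus cells given as percentage of total cells; mean ± S.E., n = 10.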

Series [5] concerns HCT-116. The series is described as follows: Induction of apoptosis in human HCT116 cells assessed as apoptotic cells at 40 uM after 24 hrs by TUNEL assay. Type of series: functional. The method, boiled down:
as §3

A short description of series [6]: Drug level in mouse CL-13 cells treated with 10 uM [6]-shogaol after 24 hrs by HPLC-ECD analysis. Type of series: ADME, cell-based. The conditions noted are these: cl-13, 24 h. The procedure, abridged: as §1
Series [7] is described as follows: Cytotoxicity against human H1299 cells assessed as growth inhibition after 24 hrs by MTT assay. It counts as functional, cell-based. As to conditions: NCI-H1299, 24 h. The procedure, abridged: as §2
The nature of series [8]: Drug level in C57BL/6J mouse feces treated with [6]-shogaol at 200 mg/kg, po by HPLC-ECD analysis relative to control. It counts as ADME, organism-based. Also on record: dose 200 mg/kg, route oral. The conditions noted are these: in vivo. The procedure, abridged: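 Female C57BL/6J mice gavaged once with 200 mg/kg in corn oil, or corn oil alone (n = 5 each). 24-h feces collected in metabolic cages. Feces extracted by sonication 90 min in MeOH/H2O (50/50) + 0.1% acetic acid, centrifuged, diluted fivefold. Analysed by HPLC with electrochemical array detection (Gemini C18, phosphate/acetonitrile/THF gradient), compared against vehicle controls.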

The test system of series [9] is HCT-116. The series is described as follows: Induction of apoptosis in human HCT116 cells assessed as apoptotic cells at 80 uM after 24 hrs by TUNEL assay. It counts as functional. The procedure, abridged:
as §3

Series [10] can be described thus: Drug level in human HCT116 cells treated with 10 uM [6]-shogaol after 24 hrs by HPLC-ECD analysis. As to conditions: hct-116, 24 h. It counts as ADME, cell-based. The procedure, abridged:
as §1

Series [11] can be described thus: Drug level in human H1299 cells treated with 10 uM [6]-shogaol after 24 hrs by HPLC-ECD analysis. As to conditions: nci-h1299, 24 h. Type of series: ADME, cell-based. The method, boiled down:
as §1

For series [12], the system named is NCI-H1299. Briefly: Induction of apoptosis in human H1299 cells assessed as apoptotic cells at 80 uM after 24 hrs by TUNEL assay. It counts as functional. The procedure, abridged: as §3

pIC50: −log10 of the molar value.

For orientation: pIC50 means the IC50 on a negative log10 scale, so that one unit is a factor of ten.

As for `CCCCCCCC(O)CCc1ccc(O)c(OC)c1` (configuration not stated), the Drug metabolism entry in series [1], in series [3], in series [6], in [10] and in [11] was “metabolite_detected” in each case. The pIC50 in series [2] is 4.09; in [7], 4.11. For the same molecule, the Activity in series [4] was found to be 7.4%; in series [5] it was 9.6%; in series [9], 16.9%; in series [12] it was 15.4%. In series [8], the Drug excretion result was “metabolite_detected”.

The record behind these values is ChEMBL document CHEMBL3526065, “Metabolism of [6]-shogaol in mice and in cancer cells” (Drug Metab Dispos, 2012).
